Test results as given in publication PMC4238911 (Cancer chemotherapy and pharmacology, 2011).
Where two headings read alike, the source gives them in different places.

What was measured:
TrkB = TrkB (Homo sapiens, UniProt Q16620); assay type: cell-based
[1] = test system: refractory high-risk neuroblastoma; experiment: Tumor response; assay type: in vivo, human
Summary of the method: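 Children received the oral test compound BID, 5 of 7 days, in 28-day cycles at 25–120 mg/M2/dose (3 + 3 escalation). Response was assessed after cycles 1, 2, 4 and 8, then every 4th cycle. Scoring used NANT criteria (modified International Neuroblastoma Response Criteria), with RECIST for measurable CT/MRI tumor and Curie score for MIBG lesions.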

[2] = test system: JAK2-mutated (JAK2^V617F) myelofibrosis; settings: 22 patients; cited from earlier work
[3] = previous trials; cited from earlier work
Trk kinase domain = settings: cited from earlier work
clinical = settings: human, in vivo, po
[4] = Plasma pharmacokinetics of lestaurtinib; settings: human, po
[5] = subjects of N = 46, all dose levels
[6] = the other subject with mixed response, complete marrow response

Sequence of TrkB (Q16620 32-822, species assumed): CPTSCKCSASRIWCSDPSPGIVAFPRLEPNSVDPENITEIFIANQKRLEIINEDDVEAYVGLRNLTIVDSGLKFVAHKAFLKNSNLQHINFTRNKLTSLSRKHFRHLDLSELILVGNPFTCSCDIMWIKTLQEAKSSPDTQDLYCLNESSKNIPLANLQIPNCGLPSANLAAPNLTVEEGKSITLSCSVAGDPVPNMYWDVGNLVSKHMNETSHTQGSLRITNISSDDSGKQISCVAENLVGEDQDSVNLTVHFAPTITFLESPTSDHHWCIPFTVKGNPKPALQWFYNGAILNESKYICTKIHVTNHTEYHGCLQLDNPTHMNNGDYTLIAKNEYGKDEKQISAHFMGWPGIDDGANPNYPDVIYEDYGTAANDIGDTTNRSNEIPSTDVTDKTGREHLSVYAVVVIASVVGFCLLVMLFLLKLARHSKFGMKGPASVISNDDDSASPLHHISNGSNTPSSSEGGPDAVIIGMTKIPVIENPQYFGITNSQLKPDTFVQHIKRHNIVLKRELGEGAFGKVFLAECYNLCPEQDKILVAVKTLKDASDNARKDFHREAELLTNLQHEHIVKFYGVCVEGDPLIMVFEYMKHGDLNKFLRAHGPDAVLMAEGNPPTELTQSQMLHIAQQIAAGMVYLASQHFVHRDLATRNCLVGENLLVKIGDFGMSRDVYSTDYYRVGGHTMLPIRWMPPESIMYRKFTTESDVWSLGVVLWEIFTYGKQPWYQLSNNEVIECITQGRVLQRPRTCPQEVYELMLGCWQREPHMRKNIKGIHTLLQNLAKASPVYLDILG

C[C@]12O[C@H](C[C@]1(O)CO)n1c3ccccc3c3c4c(c5c6ccccc6n2c5c31)CNC4=O [lestaurtinib, Lestaurtinib]
Plasma inhibition of phospho-TrkB activity (TrkB; 1 h post-dosing, 120 mg/M^2): uniform inhibition | Inhibition of phosphorylation of TrkB by immunoblotting (TrkB; plasma 1 h after lestaurtinib, days 5 and 26, all ten dose levels, 31 subjects): evident only in cells exposed to plasma from subjects treated at dose levels ≥ 6 | Sustained suppression of TrkB phosphorylation (TrkB; pre-drug/trough plasma samples, twice daily dosing): not evident | Duration of prolonged control of disease, median ([1]; 10 of 26 subjects at doses ≥ 70 mg/M^2/dose BID, range 5–28): 10 cycles | Response/SD > 5 months ([1]; dose level 1–3, of total subjects at these dose levels): 0/9 (total subjects at dose levels 1–3) | Response/SD > 5 months ([1]; dose level 4–5 (2 SD)): 2/22 (2 SD) | Response/SD > 5 months ([1]; dose level 5a–8 (2 PR, 2 Mixed, 4 SD)): 8/16 (2 PR, 2 Mixed, 4 SD) | Subjects who maintained a response or SD for at least 5 cycles ([1]; dose levels > 5, 10 of 26 subjects): 38.5% | Patients who maintained a response or SD ([1]; dose levels ≥ 5a, 8/16): 50% | Duration of maintained response or SD, median ([1]; dose levels ≥ 5a, 8/16 patients): 10 months | Subjects with prolonged control of disease ([1]; doses ≥ 70 mg/M^2/dose BID, 10 of 26 subjects): 38.5% | Duration of prolonged stable disease, median ([1]; nine subjects at dose levels ≥ 5): 6 cycles | Marrow tumor content after treatment ([1]; one subject with prolonged stable disease, decreased from 75): 2% | Urine catecholamine response: reduction in HVA ([1]; second subject with PR): 15% | Urine catecholamine response: reduction in VMA ([1]; second subject with PR): 44% | Duration of prolonged stable disease, median ([1]; six subjects, range 5–13): 7 cycles | Number of treatment courses prior to PD: ≥17 months ([1]; subjects of 46): 3/46 | Number of treatment courses prior to PD: 11–16 months ([1]; subjects of 46, one of 3 stopped therapy after 13 cycles due to toxicity): 3 ^b/46 | Number of treatment courses prior to PD: 4–10 months ([1]; subjects of 46, one of 11 stopped therapy after 5 cycles due to toxicity): 11 ^a/46 | Best overall response: Mixed [1, 5]: 3/46 | Best overall response: PR [1, 5]: 2/46 | Best overall response: Progressive disease [1, 5]: 21/46 | Best overall response: Stable disease [1, 5]: 20/46 | Urine catecholamines: reduction in HVA [1, 6]: 15% | Urine catecholamines: reduction in VMA [1, 6]: 45% | Median duration of response [2]: 14 months | Overall response rate [2]: 27% | Patients with grade 1/2 elevated LFTs possibly related to lestaurtinib [3]: ≤ 30% | Concentration that competitively inhibits ATP binding to the Trk kinase domain (Trk kinase domain): nanomolar concentrations | AUC(0-t) (clinical; 25 mg/m2): 29500 ng·h/mL | Tmax (clinical; 25 mg/m2): 1.5 h | half-life (clinical; 25 mg/m2): 10.5 ± 3.6 h | AUC(0-t) (clinical; 35 mg/m2): 37500 ng·h/mL | Cmax (clinical; 35 mg/m2): 3390 ng/mL | Tmax (clinical; 35 mg/m2): 2 h | half-life (clinical; 35 mg/m2): 7 h | Cmax (clinical; 45 mg/m2): 3060 ng/mL | half-life (clinical; 45 mg/m2): 4.5 ± 1.2 h | AUC(0-t) (clinical; 55 mg/m2): 34900 ng·h/mL | Tmax (clinical; 55 mg/m2): 1 h | half-life (clinical; 55 mg/m2): 6 ± 3.4 h | AUC(0-inf) (clinical; 62.5 mg/m2): 28900 ng·h/mL | Cmax (clinical; 62.5 mg/m2): 4500 ng/mL | half-life (clinical; 62.5 mg/m2): 4.3 ± 0.9 h | Tmax (clinical; 70 mg/m2): 1 h | half-life (clinical; 70 mg/m2): 3.6 ± 1.4 h | AUC(0-inf) (clinical; 77.5 mg/m2): 54800 ng·h/mL | AUC(0-t) (clinical; 77.5 mg/m2): 47500 ng·h/mL | half-life (clinical; 77.5 mg/m2): 8.2 h | AUC(0-t) (clinical; 85 mg/m2): 15500 ng·h/mL | half-life (clinical; 85 mg/m2): 3.9 h | AUC(0-inf) (clinical; 92.5 mg/m2): 51500 ng·h/mL | half-life (clinical; 92.5 mg/m2): 4.3 h | Cmax (clinical; 120 mg/m2): 3510 ng/mL | half-life (clinical; 120 mg/m2): 7.9 h | Tmax [4]: 1 to 2 h | AUC(0-inf) ([4]; 25 mg/m2): 39500 ng·h/mL | Cmax ([4]; 25 mg/m2): 2400 ng/mL | AUC(0-inf) ([4]; 35 mg/m2): 41300 ng·h/mL | AUC(0-inf) ([4]; 45 mg/m2): 16400 ng·h/mL | AUC(0-t) ([4]; 45 mg/m2): 15900 ng·h/mL | Tmax ([4]; 45 mg/m2): 1 h | AUC(0-inf) ([4]; 55 mg/m2): 40800 ng·h/mL | Cmax ([4]; 55 mg/m2): 4900 ng/mL | AUC(0-t) ([4]; 62.5 mg/m2): 26600 ng·h/mL | Tmax ([4]; 62.5 mg/m2): 1 h | AUC(0-inf) ([4]; 70 mg/m2): 15800 ng·h/mL | AUC(0-t) ([4]; 70 mg/m2): 15000 ng·h/mL | Cmax ([4]; 70 mg/m2): 3810 ng/mL | Cmax ([4]; 77.5 mg/m2): 3680 ng/mL | Tmax ([4]; 77.5 mg/m2): 2 h | AUC(0-inf) ([4]; 85 mg/m2): 15600 ng·h/mL | Cmax ([4]; 85 mg/m2): 3460 ng/mL | Tmax ([4]; 85 mg/m2): 1 h | AUC(0-t) ([4]; 92.5 mg/m2): 37100 ng·h/mL | Cmax ([4]; 92.5 mg/m2): 8740 ng/mL | Tmax ([4]; 92.5 mg/m2): 1 h | AUC(0-inf) ([4]; 120 mg/m2): 39500 ng·h/mL | AUC(0-t) ([4]; 120 mg/m2): 34900 ng·h/mL | Tmax ([4]; 120 mg/m2): 1.5 h | Subjects with transaminase elevation grade 3/4 or dose limiting (5 subjects, all dose levels): 11% | MTD (10 dose levels, 25–120 mg/M^2/dose BID): no MTD was defined | Subjects with transaminase elevation grade 1/2 (30 subjects, all dose levels): 64% | Subjects with reversible pancreatitis (grade 2) (after prolonged treatment at higher dose levels): 3 subjects | Hematologic DLTs (all dose levels): no hematologic DLTs identified | # subjects with DLT during course 1 (dose level 4, 55 mg/M^2/dose BID, 7 subjects entered): 7 (1) | # subjects with DLT during course 1 (dose level 5, 70 mg/M^2/dose BID, 10 subjects entered): 10 (2) | # subjects with DLT during course 1 (dose level 8, 120 mg/M^2/dose BID, 6 subjects entered): 6 (1) | Subjects who came off study for toxicity (of 47 enrolled): three
